YB-1 expr inh: inhibitors of YB-1 gene expression, primary screen, cell-based, fluorescence. U2OS, qRT-PCR YB-1 vs CDIP delta delta Cp, 16 h; stronger effect = higher value; zero = DMSO, each unit about twofold. delta delta Cp (YB-1 minus CDIP) (no concentration beside the values). 30,000 tested, 0.37% active;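 active means delta delta Cp rounded down to an integer at or above 3, about 3 SD of DMSO wells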;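 further: higher means less YB-1 transcript or more CDIP transcript relative to DMSO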
T cruzi HTS: inhibitors of intracellular Trypanosoma cruzi, primary screen, cell-based, plate reader, single point, set 2 | intracellular Trypanosoma cruzi in host cells | activity score (inhibition), % at 5.01 µM | 22,000 tested, 4.9% active | AID 651903, 2012; in the data active means activity score above about 55%; inconclusive means no clear call, values can overlap the other calls;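 further: parasites and compound incubated about four days before reading; 0% = median of neutral control wells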
INS-1E rescue: protection of INS-1E cells from cytokine death, primary screen, ATP luminescence, single point. INS-1E cytokine-induced death, 48 h; normalised: neutral wells 0, positive control 100. protection from cytokine-induced ATP loss, % at 10 µM. 20,000 tested, 0.1% active;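 active means mean replicate protection from cytokine-induced ATP loss at least 50% and at least 75% of replicates each reaching 50%; inconclusive means meets only one of the two criteria, mean or replicate share; inactive means fails both the mean and replicate share criteria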
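Assay system: INS-1E rat insulinoma cells. Amount: 8000 cells per well. Medium: phenol-red-free RPMI with 5% fetal bovine serum. Reagent: IL-1β, TNF-α and IFN-γ cytokine mix. Doses: one compound concentration, pin transfer. Schedule: 48 h co-treatment, 10 min post-lysis read. Detection: CellTiter-Glo luminescence measuring cellular ATP.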
* = called active by the depositor; ? = inconclusive; / = not tested or not shown. Many of the other results were omitted from the sample, so hits are more common in it than they were.

SMILES	YB-1 expr inh	T cruzi HTS	INS-1E rescue
Cc1ccc(S(=O)(=O)Nc2ccc3c(c2)C(=O)N([C@@H](C)CO)C[C@@H](C)[C@H](CN(C)C(=O)Nc2ccc(F)cc2)O3)cc1	-0.152	-6.1	-3.1
C[C@@H]1CN([C@H](C)CO)C(=O)c2cccc(NC(=O)CCCCCC(=O)Nc3ccccc3N)c2O[C@@H]1CN(C)Cc1ccc(C(F)(F)F)cc1	0.215	54.0	13.2
C[C@H](CO)N1C[C@H](C)[C@@H](CN(C)Cc2ccc(-c3ccccc3)cc2)Oc2ccc(NC(=O)Nc3ccc(C(F)(F)F)cc3)cc2C1=O	0.0327	22.7	-20.4
O=C(CSc1n[nH]c(=O)n1-c1cccc(C(F)(F)F)c1)N1CCC(C(F)(F)F)CC1	-0.0431	/	/
C[C@H]1CN([C@@H](C)CO)C(=O)Cc2cc(NC(=O)Nc3cccc4ccccc34)ccc2O[C@@H]1CN(C)Cc1ccc(C(F)(F)F)cc1	0.157	69.2*	-52.0
C[C@@H]1CN([C@@H](C)CO)C(=O)c2cc(NC(=O)Nc3ccc(C(F)(F)F)cc3)ccc2O[C@H]1CN(C)Cc1ccc(-c2ccccc2)cc1	-0.229	1.8	-44.8
C[C@@H]1CN([C@H](C)CO)C(=O)Cc2cc(NC(=O)Nc3cccc4ccccc34)ccc2O[C@H]1CN(C)Cc1ccc(C(=O)O)cc1	0.16	-21.3	4.8
Cc1noc(C)c1S(=O)(=O)Nc1cccc2c1O[C@H](CN(C)C(=O)Nc1ccc3c(c1)OCO3)[C@H](C)CN([C@H](C)CO)C2=O	0.0885	11.8	7.9
C[C@@H]1CN([C@H](C)CO)C(=O)Cc2cc(NC(=O)Nc3cccc4ccccc34)ccc2O[C@H]1CN(C)Cc1ccc(C(F)(F)F)cc1	0.0267	58.7*	-53.8
CC(C)NC(=O)Nc1ccc2c(c1)CC(=O)N([C@@H](C)CO)C[C@H](C)[C@H](CN(C)Cc1ccc(C(F)(F)F)cc1)O2	-0.106	-2.8	8.1
CC(C)NC(=O)Nc1ccc2c(c1)CC(=O)N([C@H](C)CO)C[C@H](C)[C@H](CN(C)Cc1ccc(C(F)(F)F)cc1)O2	-0.201	16.6	5.0
Cc1ccc(S(=O)(=O)Nc2cccc3c2O[C@H](CN(C)Cc2ccc(C(=O)Nc4ccccc4N)cc2)[C@@H](C)CN([C@@H](C)CO)C3=O)cc1	-0.176	44.0	0.2
C[C@@H]1CN([C@@H](C)CO)C(=O)c2cccc(NC(=O)Nc3ccc(F)cc3)c2O[C@H]1CN(C)Cc1ccc(C(=O)Nc2ccccc2N)cc1	-0.0788	73.0*	2.3
COc1ccc(NC(=O)N(C)C[C@H]2Oc3ccc(NC(=O)NC4CCCCC4)cc3C(=O)N([C@@H](C)CO)C[C@@H]2C)cc1	-0.0793	-32.7	3.1
C[C@@H]1CN([C@@H](C)CO)C(=O)Cc2cc(NC(=O)Nc3cccc4ccccc34)ccc2O[C@@H]1CN(C)C(=O)Nc1ccc(C(F)(F)F)cc1	0.257	46.0	-30.3
COc1ccc(C(=O)N2c3ccccc3CCc3ccccc32)cc1	-0.238	/	/
CC(C)NC(=O)Nc1ccc2c(c1)CC(=O)N([C@@H](C)CO)C[C@@H](C)[C@@H](CN(C)Cc1ccc(C(F)(F)F)cc1)O2	-0.0799	9.4	0.5
C[C@@H]1CN([C@@H](C)CO)C(=O)c2cccc(NC(=O)c3ccncc3)c2O[C@@H]1CN(C)Cc1ccncc1	0.116	-6.6	9.2
C[C@H]1CN([C@@H](C)CO)C(=O)Cc2cc(NC(=O)Nc3ccc(C(F)(F)F)cc3)ccc2O[C@@H]1CN(C)CC1CC1	-0.0147	-29.5	4.3
C[C@H](CO)N1C[C@H](C)[C@@H](CN(C)Cc2ccncc2)Oc2c(NC(=O)CCCCCC(=O)Nc3ccccc3N)cccc2C1=O	0.2	7.7	-11.7
C[C@H](CO)N1C[C@H](C)[C@H](CN(C)Cc2ccc(C(F)(F)F)cc2)Oc2c(NC(=O)c3ccncc3)cccc2C1=O	-0.018	64.5*	-1.6
C[C@@H]1CN([C@@H](C)CO)C(=O)c2cc(NC(=O)Cc3ccccc3)ccc2O[C@@H]1CN(C)Cc1ccc(C(F)(F)F)cc1	0.122	-0.5	/
C[C@H]1CN([C@@H](C)CO)C(=O)c2cccc(NC(=O)NC3CCCCC3)c2O[C@H]1CN(C)Cc1ccc(Oc2ccccc2)cc1	0.307	26.7	-32.4
C[C@@H]1CN([C@H](C)CO)C(=O)c2cccc(NS(=O)(=O)c3ccccc3)c2O[C@H]1CN(C)Cc1ccc(C(=O)Nc2ccccc2N)cc1	0.062	47.0	-10.3
C[C@H]1CN([C@@H](C)CO)C(=O)c2cccc(NC(=O)c3ccncc3)c2O[C@H]1CN(C)Cc1ccc(C(F)(F)F)cc1	0.362	83.7*	1.8
SMILES	YB-1 expr inh	T cruzi HTS	INS-1E rescue
O=C1C(Nc2ccccc2)=CC(=O)c2ncccc21	3.08*	/	/
C=CC1CN(C=O)CCC1CCC(=O)c1ccnc2ccccc12 (centres undefined)	0.0413	/	/
C[C@@H]1CN([C@H](C)CO)C(=O)c2cc(NS(=O)(=O)c3cn(C)cn3)ccc2O[C@@H]1CN(C)C(=O)NC1CCCCC1	-0.288	2.0	2.3
C[C@@H]1CN([C@@H](C)CO)C(=O)c2cc(NC(=O)c3ccncc3)ccc2O[C@H]1CN(C)Cc1ccncc1	-0.239	3.1	3.4
C[C@H](CO)N1C[C@H](C)[C@H](CN(C)Cc2ccc(C(F)(F)F)cc2)Oc2ccc(NC(=O)Nc3ccc(C(F)(F)F)cc3)cc2CC1=O	0.0497	72.1*	-69.3
COc1ccc(S(=O)(=O)N(C)C[C@@H]2Oc3c(NC(=O)C4CCOCC4)cccc3C(=O)N([C@@H](C)CO)C[C@H]2C)cc1	-0.443	25.4	2.8
Cc1ccc(S(=O)(=O)Nc2cccc3c2O[C@@H](CN(C)Cc2ccc(C(=O)Nc4ccccc4N)cc2)[C@@H](C)CN([C@@H](C)CO)C3=O)cc1	-0.435	64.4*	8.0
C[C@@H]1CN([C@@H](C)CO)C(=O)Cc2cc(NC(=O)Nc3ccc(C(F)(F)F)cc3)ccc2O[C@@H]1CN(C)Cc1ccc(C(=O)O)cc1	0.257	-24.1	8.5
C[C@H](CO)N1C[C@H](C)[C@H](CN(C)Cc2ccc(-c3ccccc3)cc2)Oc2ccc(NC(=O)C3CC3)cc2C1=O	0.176	3.2	-5.8
CNC[C@@H]1Oc2c(NC(=O)Nc3ccc(C(F)(F)F)cc3)cccc2C(=O)N([C@H](C)CO)C[C@H]1C	0.421	-2.9	5.3
CC(=O)OCC(=O)[C@@]1(O)CCC2C3CC[C@@H]4C[C@H](OC(C)=O)CC[C@]4(C)C3C(=O)C[C@@]21C (some centres undefined)	0.273	/	/
C[C@@H]1CN([C@@H](C)CO)C(=O)Cc2cc(NC(=O)Nc3ccc(C(F)(F)F)cc3)ccc2O[C@@H]1CN(C)CC1CCCCC1	0.208	77.0*	-45.9
C[C@H]1CN([C@@H](C)CO)C(=O)c2cccc(NC(=O)c3ccncc3)c2O[C@@H]1CN(C)Cc1ccc2c(c1)OCO2	0.0695	78.2*	-5.3
C[C@H]1CN([C@@H](C)CO)C(=O)Cc2cc(NC(=O)Nc3cccc4ccccc34)ccc2O[C@@H]1CN(C)Cc1ccc(C(=O)O)cc1	0.362	-13.1	-1.4
C[C@@H]1CN([C@H](C)CO)C(=O)c2cccc(NC(=O)NC3CCCCC3)c2O[C@@H]1CN(C)Cc1ccc(-c2ccccc2)cc1	-0.21	70.2*	-32.1
C[C@@H]1CN([C@H](C)CO)C(=O)Cc2cc(NC(=O)Nc3ccc(C(F)(F)F)cc3)ccc2O[C@H]1CN(C)Cc1ccncc1	0.137	-9.9	15.8
Cc1noc(C)c1S(=O)(=O)Nc1cccc2c1O[C@H](CN(C)Cc1ccc(C(=O)Nc3ccccc3N)cc1)[C@H](C)CN([C@H](C)CO)C2=O	-0.224	60.1*	-13.5
